We go through 29 molecules from ChEMBL document CHEMBL4043228, “Design and synthesis of pregnenolone/2-cyanoacryloyl conjugates with dual NF-κB inhibitory and anti-proliferative activities” (Bioorg Med Chem Lett, 2017).

Activity calls are given as the source filed them. The rule behind the calls is not given here.

Series [1] can be described thus: Cytotoxicity against HEK293 cells assessed as cell viability at 20 ug/ml relative to control. The series is classed as cell-based. As to conditions: human, read-out: Activity. The procedure, abridged: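 HEK293/NF-κB reporter cells exposed to compounds at 20 µg/mL; cytotoxicity assessed.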
The species entered for series [2] is Homo sapiens. The series can be described thus: Inhibition of TNFalpha-stimulated NF-kappaB (unknown origin) activation expressed in HEK293 cells at 20 ug/ml incubated for 6 hrs with TNFalpha followed by incubation in dark for 30 mins by luciferase reporter gene assay relative to control. The class given is cell-based. An outline of the steps:
(§1)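 HEK293 cells stably carrying NF-κB-responsive luciferase reporter (selected with 1 mg/mL G418) seeded, after 24 h stimulated with TNF-α 0.2 μg/mL, then exposed to compounds for 6 h; lysate incubated with luciferase substrate 30 min in dark, luminescence read. Screening at 20 µg/mL as percent inhibition; IC50 from nine concentrations, 0.78-20 μM. PS-341 reference.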
(In a reporter assay the amount or activity of a reporter protein is the signal.)

The nature of series [3]: Inhibition of TNFalpha-stimulated NF-kappaB (unknown origin) activation expressed in HEK293 cells incubated for 6 hrs with TNFalpha followed by incubation in dark for 30 mins by luciferase reporter gene assay. The class given is cell-based. As to conditions: Homo sapiens. The procedure, abridged: as §1
A further series deals with MCF7. In words: Antiproliferative activity against human MCF7 cells after 48 hrs by MTT assay. The series is classed as functional, cell-based. As to conditions: MCF7, 48 h. An outline of the steps:
(§2)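 Tumour cell lines MCF-7, A549, H157, HepG2 and HL-60 were tested by MTT method; doxorubicin served as positive control.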

The subject of another series is HepG2. The series can be described thus: Antiproliferative activity against human HepG2 cells after 48 hrs by MTT assay. Conditions: HepG2, 48 h. The class given is functional, cell-based. The procedure, abridged: as §2
Background: Tetrazolium dyes change colour on reduction, which living cells bring about.

For the next series, the system named is HL-60. The series can be described thus: Antiproliferative activity against human HL60 cells after 48 hrs by MTT assay. The class given is functional, cell-based. As to conditions: HL-60, 48 h. An outline of the steps: as §2
In another series the test system is NCI-H157. The series can be described thus: Antiproliferative activity against human NCI-H157 cells after 48 hrs by MTT assay. The series is classed as functional, cell-based. As to conditions: NCI-H157, 48 h. The procedure, abridged:
as §2

Another series deals with A549. In words: Antiproliferative activity against human A549 cells after 48 hrs by MTT assay. The series is classed as functional, cell-based. Conditions: A549, 48 h. The procedure, abridged:
as §2

Series [4] is filed under the species Homo sapiens. The series can be described thus: Inhibition of TNFalpha-stimulated NF-kappaB (unknown origin) activation assessed as IkappaBalpha degradation at 10 uM after 4 hrs by Western blot analysis.

By inhibition is commonly meant the relative decrease from the control value, in per cent. In general, IC50 refers to the concentration that gives 50% inhibition. Higher therefore signals weaker potency in that assay. For the molecule `CC(=O)[C@H]1CC[C@H]2[C@@H]3CC=C4C[C@@H](OC(=O)NCCNC(=O)/C(C#N)=C/c5cccc(F)c5)CC[C@]4(C)[C@H]3CC[C@]12C`, the viability at 20 ug/ml in series [1] was 60.8%. This molecule registered an inhibition in the series filed under Homo sapiens [2] of 64.2%. Further, the IC50 in series [3] was 7.1 µM; with MCF7, 6.1 µM; in the series with HepG2, above 50 µM; in the series on HL-60, 45.6 µM; in the series on NCI-H157, 17.9 µM; in the series with A549, above 50 µM.

Turning to `CC(=O)[C@H]1CC[C@H]2[C@@H]3CC=C4C[C@@H](OC(=O)NCCNC(=O)/C(C#N)=C/c5ccc([N+](=O)[O-])cc5)CC[C@]4(C)[C@H]3CC[C@]12C`, in the series filed under Homo sapiens [4], the inhibition result is “Active”. In addition, the viability at 20 ug/ml in series [1] came out at 74.5%. In the series listed under Homo sapiens [2], this molecule returned an inhibition of 78.3%. In addition, the IC50 was 10.3 µM in series [3]; above 50 µM in the series with MCF7; above 50 µM in the series on HepG2; 10.1 µM with HL-60; above 50 µM in the series on NCI-H157; above 50 µM in the series with A549.

In the case of `COc1cccc2c1C(=O)c1c(O)c3c(c(O)c1C2=O)C[C@@](O)(C(=O)CO)C[C@@H]3O[C@H]1C[C@H](N)[C@H](O)[C@H](C)O1` [DOXORUBICIN], the concentration for half-maximal inhibition (IC50) in the series on MCF7 stood at 4.4 µM; in the series with HL-60, 0.91 µM; with NCI-H157, 0.61 µM; in the series with A549 it was 11 µM.

In the series listed under Homo sapiens [2], `COc1ccc(/C=C(\C#N)C(=O)NCCNC(=O)O[C@H]2CC[C@@]3(C)C(=CC[C@H]4[C@@H]5CC[C@H](C(C)=O)[C@@]5(C)CC[C@@H]43)C2)cc1OC` had an inhibition of 5.8%.

`CC(=O)[C@H]1CC[C@H]2[C@@H]3CC=C4C[C@@H](OC(=O)NCCNC(=O)/C(C#N)=C/c5ccccc5)CC[C@]4(C)[C@H]3CC[C@]12C` had an inhibition in the series listed under Homo sapiens [2] of 46.7%.

Regarding `COc1cc(/C=C(\C#N)C(=O)NCCNC(=O)O[C@H]2CC[C@@]3(C)C(=CC[C@H]4[C@@H]5CC[C@H](C(C)=O)[C@@]5(C)CC[C@@H]43)C2)ccc1O`, the inhibition in the series listed under Homo sapiens [2] was 34.6%.

For the molecule `COc1ccc(/C=C(\C#N)C(=O)NCCNC(=O)O[C@H]2CC[C@@]3(C)C(=CC[C@H]4[C@@H]5CC[C@H](C(C)=O)[C@@]5(C)CC[C@@H]43)C2)cc1`, in the series listed under Homo sapiens [2], the inhibition turned out to be 22.3%.

As to `COc1cc(/C=C(\C#N)C(=O)NCCNC(=O)O[C@H]2CC[C@@]3(C)C(=CC[C@H]4[C@@H]5CC[C@H](C(C)=O)[C@@]5(C)CC[C@@H]43)C2)cc(OC)c1O`, the inhibition in the series filed under Homo sapiens [2] is 5%.

As to `CC(C)C[C@H](NC(=O)[C@H](Cc1ccccc1)NC(=O)c1cnccn1)B(O)O` [BORTEZOMIB], it took 0.03 µM to reach half-maximal inhibition in series [3] (IC50).

In the series filed under Homo sapiens [2], `CC(=O)[C@H]1CC[C@H]2[C@@H]3CC=C4C[C@@H](OC(=O)NCCNC(=O)/C(C#N)=C/c5ccc(O)c(O)c5)CC[C@]4(C)[C@H]3CC[C@]12C` showed an inhibition of 59.3%.

`COc1cc(/C=C(\C#N)C(=O)NCCNC(=O)O[C@H]2CC[C@@]3(C)C(=CC[C@H]4[C@@H]5CC[C@H](C(C)=O)[C@@]5(C)CC[C@@H]43)C2)cc(O)c1OC` yielded an inhibition in the series filed under Homo sapiens [2] of 22.6%.

In the case of `CC(=O)[C@H]1CC[C@H]2[C@@H]3CC=C4C[C@@H](OC(=O)NCCNC(=O)/C(C#N)=C/c5cccc(C#N)c5)CC[C@]4(C)[C@H]3CC[C@]12C`, the viability at 20 ug/ml in [1] was 59.6%. Besides, the inhibition in the series listed under Homo sapiens [2] amounted to 81.4%. Also, the IC50 in [3] is 3.3 µM; in the series with MCF7, 8.8 µM; with HepG2 it was above 50 µM; in the series on HL-60, 15.6 µM; with NCI-H157 it was 21.3 µM; in the series with A549 it was 30.9 µM.

On to `CC(=O)[C@H]1CC[C@H]2[C@@H]3CC=C4C[C@@H](OC(=O)NCCNC(=O)/C(C#N)=C/c5ccc(C#N)cc5)CC[C@]4(C)[C@H]3CC[C@]12C`, for which the viability at 20 ug/ml in [1] is 64.4%. Further, the inhibition in the series listed under Homo sapiens [2] is 64.4%. The IC50 was 7.5 µM in series [3]; above 50 µM with MCF7; above 50 µM with HepG2; above 100 µM in the series with HL-60; 24.5 µM in the series on NCI-H157; above 50 µM in the series with A549.

For the molecule `COc1ccccc1/C=C(\C#N)C(=O)NCCNC(=O)O[C@H]1CC[C@@]2(C)C(=CC[C@H]3[C@@H]4CC[C@H](C(C)=O)[C@@]4(C)CC[C@@H]32)C1`, the inhibition in the series filed under Homo sapiens [2] turned out to be 17.8%.

In the series listed under Homo sapiens [2], `CC(=O)[C@H]1CC[C@H]2[C@@H]3CC=C4C[C@@H](OC(=O)NCCNC(=O)/C(C#N)=C/c5cccc(Cl)c5)CC[C@]4(C)[C@H]3CC[C@]12C` displayed an inhibition of 46.4%.

For `CCN(CC)c1ccc(/C=C(\C#N)C(=O)NCCNC(=O)O[C@H]2CC[C@@]3(C)C(=CC[C@H]4[C@@H]5CC[C@H](C(C)=O)[C@@]5(C)CC[C@@H]43)C2)cc1`, the inhibition in the series listed under Homo sapiens [2] amounted to 0.5%.

As to `CC(=O)[C@H]1CC[C@H]2[C@@H]3CC=C4C[C@@H](OC(=O)NCCNC(=O)/C(C#N)=C/c5ccc6c(c5)OCCO6)CC[C@]4(C)[C@H]3CC[C@]12C`, the inhibition in the series listed under Homo sapiens [2] stood at 4.2%.

For the molecule `CC(=O)[C@H]1CC[C@H]2[C@@H]3CC=C4C[C@@H](OC(=O)NCCNC(=O)/C(C#N)=C/c5ccc(Cl)cc5)CC[C@]4(C)[C@H]3CC[C@]12C`, the inhibition in the series listed under Homo sapiens [2] was 18.8%.

In the series filed under Homo sapiens [2], `COc1cccc(/C=C(\C#N)C(=O)NCCNC(=O)O[C@H]2CC[C@@]3(C)C(=CC[C@H]4[C@@H]5CC[C@H](C(C)=O)[C@@]5(C)CC[C@@H]43)C2)c1` returned an inhibition of 22.2%.

With `CC(=O)[C@H]1CC[C@H]2[C@@H]3CC=C4C[C@@H](OC(=O)NCCNC(=O)/C(C#N)=C/c5ccc(N(C)C)cc5)CC[C@]4(C)[C@H]3CC[C@]12C`, in the series filed under Homo sapiens [2], the inhibition was 1.2%.

With `CC(=O)[C@H]1CC[C@H]2[C@@H]3CC=C4C[C@@H](OC(=O)NCCNC(=O)OC(C)(C)C)CC[C@]4(C)[C@H]3CC[C@]12C`, the viability at 20 ug/ml in series [1] amounted to 85.5%. For the same molecule, in the series filed under Homo sapiens [2], the inhibition turned out to be 76.6%. Also, the IC50 in [3] is 12.2 µM; in the series with MCF7 it was above 50 µM; with HepG2, above 50 µM; in the series on HL-60 it was above 50 µM; with NCI-H157, above 50 µM; with A549, above 50 µM.

As to `CC(=O)[C@H]1CC[C@H]2[C@@H]3CC=C4C[C@@H](OC(=O)NCCNC(=O)CC#N)CC[C@]4(C)[C@H]3CC[C@]12C`, the viability at 20 ug/ml in [1] is 87.9%. In the series listed under Homo sapiens [2], this molecule registered an inhibition of 74.4%. The 50% inhibitory concentration (IC50) in series [3] is 12.4 µM; in the series with MCF7, above 50 µM; in the series with HepG2 it was above 50 µM; in the series on HL-60, above 50 µM; in the series on NCI-H157, above 50 µM; in the series on A549, above 50 µM.

Molecule `CC(=O)[C@H]1CC[C@H]2[C@@H]3CC=C4C[C@@H](OC(=O)NCCNC(=O)/C(C#N)=C/c5ccc(F)cc5)CC[C@]4(C)[C@H]3CC[C@]12C` gave an inhibition in the series filed under Homo sapiens [2] of 43.1%.

In the series filed under Homo sapiens [2], `CC(=O)[C@H]1CC[C@H]2[C@@H]3CC=C4C[C@@H](OC(=O)NCCNC(=O)/C(C#N)=C/c5ccc(C(C)C)cc5)CC[C@]4(C)[C@H]3CC[C@]12C` displayed an inhibition of 2.1%.

Take `COc1ccc(/C=C(\C#N)C(=O)NCCNC(=O)O[C@H]2CC[C@@]3(C)C(=CC[C@H]4[C@@H]5CC[C@H](C(C)=O)[C@@]5(C)CC[C@@H]43)C2)cc1O`: the inhibition in the series listed under Homo sapiens [2] came out at 14.5%.

For the molecule `CC(=O)[C@H]1CC[C@H]2[C@@H]3CC=C4C[C@@H](OC(=O)NCCNC(=O)/C(C#N)=C/c5cccc([N+](=O)[O-])c5)CC[C@]4(C)[C@H]3CC[C@]12C`, the viability at 20 ug/ml in series [1] worked out at 54.7%. Further, in the series filed under Homo sapiens [2], the inhibition was 83.9%. In addition, the IC50 in series [3] was 2.5 µM; in the series with MCF7, 6.5 µM; with HepG2, above 50 µM; in the series with HL-60, 11.2 µM; in the series with NCI-H157 it was 30.6 µM; with A549 it was 36.2 µM.

`CC(=O)[C@H]1CC[C@H]2[C@@H]3CC=C4C[C@@H](OC(=O)NCCNC(=O)/C(C#N)=C/c5cccc(Br)c5)CC[C@]4(C)[C@H]3CC[C@]12C` displayed an inhibition in the series listed under Homo sapiens [2] of 30.9%.

In the series filed under Homo sapiens [2], `CC(=O)[C@H]1CC[C@H]2[C@@H]3CC=C4C[C@@H](OC(=O)NCCNC(=O)/C(C#N)=C/c5ccc(Br)cc5)CC[C@]4(C)[C@H]3CC[C@]12C` came in with an inhibition of 15.9%.

In the case of `CC(=O)[C@H]1CC[C@H]2[C@@H]3CC=C4C[C@@H](OC(=O)NCCNC(=O)/C(C#N)=C/c5ccc(O)cc5)CC[C@]4(C)[C@H]3CC[C@]12C`, the inhibition in the series filed under Homo sapiens [2] worked out at 44.9%.
